The record followed here is ChEMBL document CHEMBL3585285, “Amino Acid Thioester Derivatives: A Highly Promising Scaffold for the Development of Metallo-β-lactamase L1 Inhibitors” (ACS Med Chem Lett, 2015).

In experiment [1] the test system is Escherichia coli. The experiment in a line: Antibacterial activity against Escherichia coli after 12 hrs by macrodilution broth method. It is filed as functional.
A short description of experiment [2]: Inhibition of NDM1 (unknown origin) overexpressed in Escherichia coli BL21 (DE3) using cefazolin as substrate incubated for 30 mins prior to testing by UV spectrophotometric analysis. Put shortly: (§1)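 Each enzyme (CcrA or NDM-1) was assayed on cefazolin hydrolysis followed at 262 nm. Initial rates were measured in triplicate with or without inhibitor and averaged. IC50 is the concentration causing 50% loss of activity.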

Experiment [3] has as its system Aeromonas veronii bv. sobria. The experiment in a line: Inhibition of Aeromonas veronii bv. sobria ImiS overexpressed in Escherichia coli BL21 (DE3) assessed as imipenem MIC at 16 ug/ml after 12 hrs by macrodilution broth method. The gist of the method:
(§2)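 MICs of antibiotic were measured with and without inhibitor at a final 16 μg/mL in E. coli BL21(DE3) carrying pMSZ02-CcrA, pET26b-NDM-1, pET26b-ImiS or pET26b-L1, plus plasmid-free BL21(DE3) as a control. Cefazolin was the antibiotic for the CcrA, NDM-1 and L1 strains; imipenem was used for the ImiS strain.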

In experiment [4] the test system is Escherichia coli. The experiment in a line: Antibacterial activity against Escherichia coli assessed as cefazolin MIC after 12 hrs by macrodilution broth method (reference value: 64 ug/ml). It is filed as functional.
Experiment [5] has as its target Beta-lactamase L1 (Stenotrophomonas maltophilia) (UniProt P52700). The experiment in a line: Inhibition of Stenotrophomonas maltophilia L1 overexpressed in Escherichia coli BL21 (DE3) assessed as reduction of cefazolin MIC at 16 ug/ml after 12 hrs by macrodilution broth method relative to cefazolin-treated control. The gist of the method:
as §2

Experiment [6] is described as follows: Inhibition of NDM1 (unknown origin) overexpressed in Escherichia coli BL21 (DE3) assessed as cefazolin MIC at 16 ug/ml after 12 hrs by macrodilution broth method. The gist of the method: as §2
The test system of experiment [7] is Escherichia coli. The experiment in a line: Antibacterial activity against Escherichia coli assessed as imipenem MIC after 12 hrs by macrodilution broth method (reference value: 0.5 ug/ml). It is filed as functional.
Experiment [8] can be described thus: Inhibition of Aeromonas veronii bv. sobria ImiS overexpressed in Escherichia coli BL21 (DE3) using imipenem as substrate incubated for 30 mins prior to testing by UV spectrophotometric analysis. The gist of the method: (§3)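 ImiS activity measured as imipenem hydrolysis monitored at 300 nm. Initial rates were taken with and without inhibitor, each in triplicate and averaged. IC50 is the inhibitor concentration giving a 50% drop in enzyme activity.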

Experiment [9] concerns the target Metallo-beta-lactamase type 2 (Bacteroides fragilis) (UniProt P25910). The experiment is described as follows: Inhibition of Bacteroides fragilis CcrA overexpressed in Escherichia coli BL21 (DE3) assessed as cefazolin MIC at 16 ug/ml after 12 hrs by macrodilution broth method. Put shortly:
as §2

For experiment [10] the target is unchanged. The experiment in a line: Inhibition of Bacteroides fragilis CcrA overexpressed in Escherichia coli BL21 (DE3) using cefazolin as substrate up to 5 uM incubated for 30 mins prior to testing by UV spectrophotometric analysis. The gist of the method: as §1
The target of experiment [11] is T1, Beta-lactamase L1 (Stenotrophomonas maltophilia, UniProt P52700). The experiment in a line: Mixed-type inhibition of Stenotrophomonas maltophilia L1 overexpressed in Escherichia coli BL21 (DE3) using cefazolin as substrate incubated for 30 mins prior to testing by Lineweaver-Burk plot analysis.
T1 sequence (P52700 whole entry): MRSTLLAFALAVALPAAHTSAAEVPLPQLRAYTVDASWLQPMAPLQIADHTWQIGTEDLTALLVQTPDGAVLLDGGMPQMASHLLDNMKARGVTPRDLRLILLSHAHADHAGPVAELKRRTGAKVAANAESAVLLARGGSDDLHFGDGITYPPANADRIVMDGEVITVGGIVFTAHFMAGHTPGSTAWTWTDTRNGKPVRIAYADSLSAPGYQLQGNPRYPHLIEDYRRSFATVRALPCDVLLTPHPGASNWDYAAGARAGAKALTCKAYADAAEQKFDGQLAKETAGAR
The target of experiment [12] is T1, Beta-lactamase L1. The experiment in a line: Inhibition of Stenotrophomonas maltophilia L1 overexpressed in Escherichia coli BL21 (DE3) using cefazolin as substrate incubated for 30 mins prior to testing by UV spectrophotometric analysis.
Experiment [13] concerns the target Beta-lactamase L1 (Stenotrophomonas maltophilia) (UniProt P52700). The experiment in a line: Inhibition of Stenotrophomonas maltophilia L1 overexpressed in Escherichia coli BL21 (DE3) assessed as cefazolin MIC at 16 ug/ml after 12 hrs by macrodilution broth method. The gist of the method: as §2
Experiment [14] deals with Aeromonas veronii bv. sobria. The experiment in a line: Inhibition of Aeromonas veronii bv. sobria ImiS overexpressed in Escherichia coli BL21 (DE3) using imipenem as substrate up to 5 uM incubated for 30 mins prior to testing by UV spectrophotometric analysis. The gist of the method: as §3
In experiment [15] the target is Metallo-beta-lactamase type 2 (Bacteroides fragilis, UniProt P25910). The experiment in a line: Inhibition of Bacteroides fragilis CcrA overexpressed in Escherichia coli BL21 (DE3) using cefazolin as substrate incubated for 30 mins prior to testing by UV spectrophotometric analysis. Put shortly: as §1
Chain of Metallo-beta-lactamase type 2 (P25910 whole entry): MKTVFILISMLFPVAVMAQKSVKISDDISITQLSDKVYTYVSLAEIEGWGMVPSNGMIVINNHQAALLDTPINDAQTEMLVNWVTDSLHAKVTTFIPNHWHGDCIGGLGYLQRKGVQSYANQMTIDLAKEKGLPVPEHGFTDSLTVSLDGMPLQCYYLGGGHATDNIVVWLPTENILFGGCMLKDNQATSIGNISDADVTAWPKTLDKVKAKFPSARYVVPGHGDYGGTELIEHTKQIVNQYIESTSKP

The structures appear in SMILES notation. ≈ marks a conversion by molar mass, not a printed value. Calls of active or inactive are those of the source. No cut-off for these calls is given here.

Chain of Metallo-beta-lactamase type 2 (Bacteroides fragilis) (P25910 whole entry): as above
Chain of Beta-lactamase L1 (Stenotrophomonas maltophilia) (P52700 34-290 limits assumed): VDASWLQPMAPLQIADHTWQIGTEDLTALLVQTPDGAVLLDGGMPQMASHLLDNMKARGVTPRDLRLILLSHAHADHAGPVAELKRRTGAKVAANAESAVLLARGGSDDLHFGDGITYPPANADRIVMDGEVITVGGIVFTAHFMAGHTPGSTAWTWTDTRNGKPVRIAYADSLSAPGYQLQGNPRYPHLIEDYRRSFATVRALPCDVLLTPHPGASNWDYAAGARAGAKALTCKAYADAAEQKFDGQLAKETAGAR

Regarding `C[C@@H](O)[C@H]1C(=O)N2C(C(=O)O)=C(SCCNC=N)C[C@H]12` [IMIPENEM ANHYDROUS], the MIC with Escherichia coli [1] turned out to be 0.5 µg/mL (≈ 1.67 µM).
Regarding `Cc1nnc(SCC2=C(C(=O)O)N3C(=O)[C@@H](NC(=O)Cn4cnnn4)[C@H]3SC2)s1` [CEFAZOLIN], the MIC against Escherichia coli [1] came out at 64 µg/mL (≈ 141 µM).
As for `CC(C)C[C@H](NC(=O)Cc1cccs1)C(=O)SCC(=O)O`, the IC50 was 28.5 µM in experiment [2], 3.6 µM in experiment [8] and 0.069 µM at Beta-lactamase L1 [12]. For the same compound, the MIC in experiment [3] is 1 µg/mL; with Escherichia coli [4] it was 64 µg/mL; in [6] it was 4 µg/mL; in the experiment with Escherichia coli [7], 0.5 µg/mL; in experiment [9] it was 4 µg/mL; in experiment [13], 2 µg/mL. The fold change (FC) in [5] came out at 4. For the same compound, in [10], the inhibition result is “inactive”. The same compound had a Ki on Beta-lactamase L1 [11] of 0.21 µM.
As to `O=C(O)CSC(=O)CNC(=O)Cc1cccs1`, the values for the half-inhibitory concentration (IC50) (in experiment [2]; in experiment [8]; on Beta-lactamase L1 [12]) were 28.7 µM, 61.5 µM and 0.84 µM, respectively. Moreover, the MIC worked out at 1 µg/mL in experiment [3]; 64 µg/mL with Escherichia coli [4]; 4 µg/mL in experiment [6]; 0.5 µg/mL with Escherichia coli [7]; 4 µg/mL in experiment [9]; 4 µg/mL in experiment [13]. Moreover, the fold change (FC) in experiment [5] is 2. In addition, in experiment [10], the inhibition result was “inactive”. In addition, at Beta-lactamase L1 [11], the Ki was found to be 0.28 µM.
Take `O=C(O)CSC(=O)[C@H](Cc1c[nH]c2ccccc12)NC(=O)Cc1cccs1`: the inhibition result in experiment [14] and in [10] was “inactive” in each case. Moreover, the MIC was 2 µg/mL in experiment [3]; 64 µg/mL in the experiment on Escherichia coli [4]; 8 µg/mL in [6]; 0.5 µg/mL with Escherichia coli [7]; 4 µg/mL in experiment [9]; 2 µg/mL in experiment [13]. Also, the fold change (FC) in experiment [5] stood at 4. The compound also had a Ki at Beta-lactamase L1 [11] of 0.17 µM. This compound had a half-inhibitory concentration (IC50) against Beta-lactamase L1 [12] of 0.29 µM.
For `CSCC[C@H](NC(=O)Cc1cccs1)C(=O)SCC(=O)O`, the MIC was 1 µg/mL in [3]; more than 64 µg/mL with Escherichia coli [4]; 8 µg/mL in experiment [6]; 0.5 µg/mL with Escherichia coli [7]; 4 µg/mL in experiment [9]; 2 µg/mL in [13]. The fold change (FC) in [5] stood at 4. The results for the IC50 (in [8]; at Beta-lactamase L1 [12]; in experiment [15]) were 13.3 µM, 0.018 µM and 123 µM, respectively. The same compound gave a Ki at Beta-lactamase L1 [11] of 0.11 µM.
Take `O=C(O)CSC(=O)[C@H](CO)NC(=O)Cc1cccs1`: the MIC came to 1 µg/mL in [3]; 64 µg/mL with Escherichia coli [4]; 8 µg/mL in experiment [6]; 0.5 µg/mL in the experiment with Escherichia coli [7]; 4 µg/mL in experiment [9]; 4 µg/mL in experiment [13]. For the same compound, the fold change (FC) in [5] was 2. The IC50 in experiment [8] stood at 60.1 µM; against Beta-lactamase L1 [12], 1.49 µM. Further, the inhibition entry in experiment [10] is “inactive”. Besides, the affinity on Beta-lactamase L1 [11] corresponds to a Ki of 0.17 µM.
Take `O=C(O)CSC(=O)[C@H](Cc1ccccc1)NC(=O)Cc1cccs1`: the IC50 was determined as 36.3 µM in [2], 65.4 µM in experiment [8] and 2.9 µM at Beta-lactamase L1 [12]. In addition, the MIC in experiment [3] was found to be 1 µg/mL; in the experiment with Escherichia coli [4], 64 µg/mL; in experiment [6], 8 µg/mL; with Escherichia coli [7], 0.5 µg/mL; in experiment [9], 4 µg/mL; in experiment [13] it was 4 µg/mL. Further, in experiment [5], the fold change (FC) was 2. Moreover, in experiment [10], the inhibition result is “inactive”. Further, the affinity at Beta-lactamase L1 [11] corresponds to a Ki of 0.95 µM.
For `O=C(O)CSC(=O)[C@H](CCCCNC(=O)Cc1cccs1)NC(=O)Cc1cccs1`, the inhibition result in experiment [14] and in experiment [10] was “inactive” each time. Also, the MIC in [3] turned out to be 2 µg/mL; with Escherichia coli [4], 64 µg/mL; in experiment [6] it was 4 µg/mL; in the experiment on Escherichia coli [7], 0.5 µg/mL; in experiment [9], 4 µg/mL; in experiment [13], 4 µg/mL. In experiment [5], the fold change (FC) was 2. For the same compound, the Ki on Beta-lactamase L1 [11] came to 0.19 µM. Moreover, the 50% inhibitory concentration (IC50) against Beta-lactamase L1 [12] turned out to be 1.08 µM.
Consider `O=C(O)CSC(=O)[C@@H]1CCCN1C(=O)Cc1cccs1`, for which the inhibition entry in experiment [14] and in experiment [10] was “inactive” in each case. Further, the MIC worked out at 2 µg/mL in [3]; 64 µg/mL in the experiment with Escherichia coli [4]; 8 µg/mL in experiment [6]; 0.5 µg/mL in the experiment on Escherichia coli [7]; 4 µg/mL in [9]; 2 µg/mL in experiment [13]. Further, in experiment [5], the fold change (FC) stood at 4. In addition, on Beta-lactamase L1 [11], the inhibition constant (Ki) worked out at 0.87 µM. Also, 0.45 µM corresponded to half-maximal inhibition on Beta-lactamase L1 [12] (IC50).
Regarding `C[C@H](NC(=O)Cc1cccs1)C(=O)SCC(=O)O`, the results for the IC50 (in experiment [2]; in experiment [8]; against Beta-lactamase L1 [12]) were 95.7 µM, 46.3 µM and 0.91 µM, respectively. Moreover, the MIC in experiment [3] was 1 µg/mL; in the experiment on Escherichia coli [4], more than 64 µg/mL; in experiment [6], 4 µg/mL; with Escherichia coli [7], 0.5 µg/mL; in experiment [9] it was 4 µg/mL; in [13], 2 µg/mL. In addition, the fold change (FC) in [5] is 4. In addition, in experiment [10], the inhibition entry is “inactive”. At Beta-lactamase L1 [11], this compound gave an inhibitory constant (Ki) of 0.41 µM.
For the compound `CC(C)[C@H](NC(=O)Cc1cccs1)C(=O)SCC(=O)O`, the IC50 in [2] is 12.4 µM; in experiment [8] it was 18.9 µM; on Beta-lactamase L1 [12], 0.45 µM; in experiment [15], 38.5 µM. Further, the MIC is 1 µg/mL in experiment [3]; more than 64 µg/mL with Escherichia coli [4]; 4 µg/mL in experiment [6]; 0.5 µg/mL with Escherichia coli [7]; 4 µg/mL in experiment [9]; 4 µg/mL in [13]. Further, the fold change (FC) in experiment [5] worked out at 2. This compound displayed a Ki at Beta-lactamase L1 [11] of 0.28 µM.

The term IC50 denotes the concentration that inhibits the measured activity by half. Lower therefore signals greater potency in that assay. Usually Ki stands for a dissociation constant, usually derived from enzyme kinetics or from competition with a known ligand. Low values mean tighter binding, high ones weaker binding.
